The values below come from ChEMBL document CHEMBL3244381, “Tetramisole analogues as inhibitors of alkaline phosphatase, an enzyme involved in the resistance of neoplastic cells to 6-thiopurines” (J Med Chem, 1977).

Activity calls are given as the source filed them. The rule behind the calls is not given here.

In one assay the target is T1, Alkaline phosphatase, tissue-nonspecific isozyme (Mus musculus, UniProt P09242).
T1 sequence (P09242 whole entry): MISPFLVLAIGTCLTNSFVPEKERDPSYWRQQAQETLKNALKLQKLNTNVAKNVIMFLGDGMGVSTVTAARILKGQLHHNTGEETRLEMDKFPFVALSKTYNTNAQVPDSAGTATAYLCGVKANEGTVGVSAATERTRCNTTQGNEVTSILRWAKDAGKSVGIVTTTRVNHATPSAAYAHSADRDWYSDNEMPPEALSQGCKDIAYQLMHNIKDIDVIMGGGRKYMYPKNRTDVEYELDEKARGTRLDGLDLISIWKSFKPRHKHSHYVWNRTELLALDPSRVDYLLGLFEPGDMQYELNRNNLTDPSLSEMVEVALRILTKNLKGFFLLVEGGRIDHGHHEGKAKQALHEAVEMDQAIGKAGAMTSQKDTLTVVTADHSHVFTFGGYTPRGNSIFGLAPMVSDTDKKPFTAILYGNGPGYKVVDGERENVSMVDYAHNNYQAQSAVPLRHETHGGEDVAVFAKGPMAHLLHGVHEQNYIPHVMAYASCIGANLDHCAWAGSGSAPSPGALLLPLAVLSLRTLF
Put plainly: Inhibition of alkaline phosphatase in mouse Sarcoma 180/TG cells. Type of assay: cell-based. The following applies: read-out: I50. Summed up:
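Partially purified particulate-bound alkaline phosphatase from Sarcoma 180/TG ascites cells (4360 units/mL); compounds tested as oxalate salts; IC50 taken as the concentration cutting observed enzyme activity by 50%.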
As to `C1=CN2CC(c3ccccc3)N=C2S1` (racemic), the IC50 stood at 45 µM.

Take `C1=CN2CC(c3ccc4ccccc4c3)N=C2S1` (racemic): the IC50 is 1 µM.

With `Brc1ccc([C@H]2CN3CCSC3=N2)cc1.O=C(O)C(=O)O`, the IC50 came out at 1.8 µM. With `c1ccc(C2CN3CCSC3=N2)cc1` (racemic), the IC50 is 38 µM. On the same count and under the same terms, in the case of `O=[N+]([O-])c1cccc(C2CN3CCSC3=N2)c1` (racemic) it was 38 µM.

Take `Cc1ccc(C2CN3C=CSC3=N2)cc1C` (racemic): the IC50 was determined as 11 µM.

Regarding `Brc1ccc(C2CN3C=CSC3=N2)cc1` (racemic), the IC50 stood at 1.3 µM. Consider `Brc1ccc(C2CN3CCSC3=N2)cc1` (racemic), for which the IC50 came to 2.6 µM. Same read-out and setting: next, `Clc1ccc(C2CN3CCSC3=N2)cc1` (racemic): 4.5 µM; `Brc1cccc(C2CN3C=CSC3=N2)c1` (racemic): 2 µM; `Cc1ccc(C2CN3C=CSC3=N2)cc1` (racemic): 6.6 µM. For the compound `c1ccc2cc(C3CN4CCSC4=N3)ccc2c1` (racemic), the IC50 was 9 µM. Turning to `Cc1cccc(C2CN3CCSC3=N2)c1` (racemic), the IC50 turned out to be 40 µM. For `C1=CN2CC(c3cccs3)N=C2S1` (racemic), the IC50 came out at 50 µM. Consider `Fc1ccc(C2CN3CCSC3=N2)cc1` (racemic), for which the IC50 is 16 µM. In the case of `Cc1ccc(C2CN3CCSC3=N2)cc1` (racemic), the IC50 was 8.1 µM.

Take `O=[N+]([O-])c1ccc(C2CN3C=CSC3=N2)cc1` (racemic): the IC50 came out at 8.3 µM.

Tested on in the next assay: not listed separately
Description: Ratio of growth inhibition of mouse Sarcoma 180/TG cells in presence of […] to growth inhibition of mouse Sarcoma 180/TG cells in absence of […] at 50 uM after 96 hrs.
Conditions: not given
It counts as functional. Summed up:
(§1)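 Log-phase Sarcoma 180/TG cells were seeded at 10^4 cells/mL in Fischer's medium with 10% horse serum at 37 °C. They were given the oxalate salt with or without 6-thioguanine (10^-6 M) for 96 h, and cell number/mL was counted. Ratio = cell count with 6-thioguanine / count without × 100.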
Consider `Brc1ccc([C@H]2CN3CCSC3=N2)cc1.O=C(O)C(=O)O`, for which the Ratio is on record as 66.

The next assay has as its target T2, Alkaline phosphatase, tissue-nonspecific isozyme (Mus musculus) (UniProt P09242).
T2 sequence (whole entry): T1 sequence (P09242 whole entry)
Put plainly: Inhibition of alkaline phosphatase in mouse Sarcoma 180/TG cells up to 5 x 10^-4 M. Type of assay: cell-based.
Conditions: not given
In short, it runs like this: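 Particulate-bound alkaline phosphatase, partially purified from Sarcoma 180/TG ascites cells (4360 units/mL), exposed to oxalate salts at concentrations up to at least 5 x 10^-4 M and checked for significant inhibition.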
Regarding `CSc1nc(-c2ccccc2)c[nH]1`, the inhibition entry was “inactive”.

As to `N=c1sccn1CC(=O)c1ccc2ccccc2c1`, the inhibition entry is “inactive”. Still for that read-out and setting: next, `CC(=O)/N=c1\sccn1CC(=O)c1ccc(C)cc1`: “inactive”. Consider `Cc1ccc(C(=O)Cn2ccsc2=N)cc1`, for which the inhibition entry was “inactive”. As for `N=c1sccn1CC(=O)c1ccc([N+](=O)[O-])cc1`, the inhibition result is “inactive”. For `CC(=O)/N=C1\SCCN1CC(=O)c1ccc2ccccc2c1`, the inhibition result is “inactive”. With `Cc1cccc(C(=O)CN2CCSC2=N)c1`, the inhibition result is “inactive”.

As to `CC(=O)/N=c1\sccn1CC(=O)c1ccc([N+](=O)[O-])cc1`, the inhibition result was “inactive”. The same measure, in the same setting: next, `CC(=O)/N=c1\sccn1CC(=O)c1ccc(C)c(C)c1`: “inactive”; `CC(=O)/N=c1\sccn1CC(=O)c1ccc(Br)cc1`: “inactive”; `N=C1SCCN1CC(=O)c1ccc2ccccc2c1`: “inactive”. Still for that read-out and setting: in the case of `CC(=O)/N=c1\sccn1CC(O)c1ccc(C)c(C)c1` (racemic) it was “inactive”. Turning to `CC(=O)/N=c1\sccn1CC(O)c1ccc([N+](=O)[O-])cc1` (racemic), the inhibition entry was “inactive”.

In the case of `CC(=O)/N=c1\sccn1CC(O)c1ccc(C)cc1` (racemic), the inhibition result is “inactive”. Turning to `CSc1nc(-c2ccccc2)cn1CCO`, the inhibition entry is “inactive”. The same measure, in the same setting: next, `CC(=O)/N=C1\SCCN1CC(=O)c1cccc(C)c1`: “inactive”; `CC(=O)/N=c1\sccn1CC(O)c1ccc2ccccc2c1` (racemic): “inactive”; `N=c1sccn1CC(=O)c1ccc(Br)cc1`: “inactive”.

As for `CC(=O)/N=c1\sccn1CC(O)c1ccc(Br)cc1` (racemic), the inhibition result was “inactive”. Same read-out and setting: next, `CC(=O)/N=c1\sccn1CC(=O)c1ccc2ccccc2c1`: “inactive”; `CC(=O)/N=C1\SCCN1CC(O)c1ccc2ccccc2c1` (racemic): “inactive”. With `CC(=O)/N=C1\SCCN1CC(O)c1cccc(C)c1` (racemic), the inhibition result is “inactive”.

Tested on in the next assay: not listed separately
Description: Ratio of growth inhibition of mouse Sarcoma 180/TG cells in presence of […] to growth inhibition of mouse Sarcoma 180/TG cells in absence of […] at 100 uM after 96 hrs. It counts as functional.
Conditions: not given
Summed up: as §1
Take `Brc1ccc([C@H]2CN3CCSC3=N2)cc1.O=C(O)C(=O)O`: the Ratio is reported as 49.

Tested on in the next assay: not listed separately
Description: Ratio of growth inhibition of mouse Sarcoma 180/TG cells in presence of […] to growth inhibition of mouse Sarcoma 180/TG cells in absence of […] at 10 uM after 96 hrs.
Conditions: not given
It counts as functional. In short, it runs like this:
as §1
Regarding `Brc1ccc([C@H]2CN3CCSC3=N2)cc1.O=C(O)C(=O)O`, the Ratio turned out to be 69.
